Assay outcomes deposited in PubChem by several laboratories.
This is a sample that favours compounds with a hit; in the whole collection about 3.3% have one here.
ROMK mod: human ROMK K+ channel modulation, primary screen. P48048. Tet-inducible ROMK, thallium flux fluorescence; actives lie on both sides. B-score at 10 µM. hit rate 2% among 130,000;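 active = signal ratio slope over the read window, or its plate-corrected B-score, at least 3 SD from the plate mean, either direction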;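 also: B-score of the F/F0 ratio slope over 7 to 12 s after thallium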
Target sequence (P48048 whole entry, looked up): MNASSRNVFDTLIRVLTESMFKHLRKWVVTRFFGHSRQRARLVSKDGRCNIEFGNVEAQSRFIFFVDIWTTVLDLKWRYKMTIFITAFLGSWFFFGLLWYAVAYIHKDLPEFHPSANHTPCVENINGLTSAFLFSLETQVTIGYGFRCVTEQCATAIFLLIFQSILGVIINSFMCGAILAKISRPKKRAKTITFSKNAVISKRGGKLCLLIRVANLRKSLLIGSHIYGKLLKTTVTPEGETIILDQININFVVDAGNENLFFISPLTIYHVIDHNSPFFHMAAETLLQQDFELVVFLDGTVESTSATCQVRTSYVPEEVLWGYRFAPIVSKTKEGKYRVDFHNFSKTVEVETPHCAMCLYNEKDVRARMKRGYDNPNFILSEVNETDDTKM
PMI act hi M6P: activators of human phosphomannose isomerase at near-saturating mannose 6-phosphate | activation factor at 20 µM | coupled PMI enzyme assay, resazurin fluorescence, 20 min; stronger effect = higher value; 1 = untreated enzyme, 0 = substrate-free blank | hit rate 0.34% among 190,000;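 active = activation factor of 2 or more at 20 µM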
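Test system – human PMI in coupled enzyme assay · Timing – 20 min incubation at room temperature · Detection – Diaphorase-driven resazurin-to-resorufin fluorescence, excitation 544, emission 590 nm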
ABCG2 block: blocks JC-1 efflux by human ABCG2 transporter | inhibition, % at 6.6 µM | AID 1325 | Q9UNQ0 | hit rate 0.1% among 190,000 | IgMXP3 cells, flow cytometry;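 active = inhibition above 80%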
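Read-out basis: Efflux inhibition in percent versus controls | Test system: ABCG2 IgMXP3 and barcoded ABCB1 CCRF-Adr cell mix | Quantity: 3 million cells/mL in well | Schedule: 10 min at 25 °C | Control set: Nicardipine as high control, DMSO as low control | Reagent: JC-1 as fluorescent efflux pump substrate | Signal: Flow cytometry of retained JC-1 fluorescence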
ABCB1 block: human ABCB1 inhibition, ABCG2 as counter-screen; hit rate 0.067% among 190,000; P08183; AID 1326; CCRF-Adr cells, JC-1 efflux, flow cytometry; inhibition, % at 6.6 µM; in the data active = inhibition above about 40%;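 also: higher value means more JC-1 retained so stronger ABCB1 efflux block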
PMI act: activators of human phosphomannose isomerase. purified human PMI, coupled resazurin fluorescence, 20 min; stronger effect = higher value; 1 = vehicle control, 0 substrate-free wells. activation factor at 20 µM. hit rate 0.005% among 190,000. AID 1214;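 active = activation factor of 2 or more at 20 µM, relative to plate controls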
KCC2 mod: modulates chloride dependent transport by human KCC2. Q9H2X9. KCC2 cells, thallium flux FluoZin-2 fluorescence. B-score of Tl+ flux slope (higher = more flux/activation; lower = inhibition) at 10 µM. hit rate 2.2% among 190,000;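 active = thallium flux slope and its plate-corrected score both differing from the plate sample mean at a set confidence after two filtering rounds, in either direction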;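 also: slope of fluorescence scaled to starting intensity during 10 to 20 s after thallium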
KCC2 secondary: confirmation of human KCC2 transport modulators. shares compounds with KCC2 mod. HEK293-KCC2, thallium flux, FluoZin2 fluorescence; stronger effect = higher value. normalised thallium flux (F/F0 slope) at 10 µM. hit rate 15% among 3,700. AID 1713;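 active = thallium flux slope above the same plate's solvent-only control mean plus 3 SD; inconclusive = the two replicate wells disagree; inactive = no significant difference from solvent-only control wells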
KCC2 bumet counter: thallium flux persisting under bumetanide in KCC2 cells, counter-screen secondary assay. shares compounds with KCC2 mod. HEK293-KCC2 + bumetanide/ouabain, thallium flux FluoZin2; stronger effect = higher value. normalized thallium flux at 10 µM. hit rate 49% among 3,700. AID 1714;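 active = thallium entry rate above the same plate's blocked-transporter control wells by more than 3 SD; inconclusive = the two repeat wells disagree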;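 also: raw slope of fluorescence over initial fluorescence between 10 and 20 s after thallium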
KCC2 secondary2: confirmation of human KCC2 transport modulators; shares compounds with KCC2 mod; AID 1715; normalized thallium flux at 10 µM; HEK293-KCC2, thallium flux FluoZin2 fluorescence; actives lie on both sides; F/F0 rise rate, 10–20 s post-thallium; hit rate 23% among 3,700;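 active = thallium flux slope more than 3 SD above or below the plate's solvent-only control mean, mostly below; inconclusive = the two repeat wells disagreed; inactive = no significant shift from solvent-only controls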
HEK293 Tl flux: acts in parental HEK cells, KCC2 counter-screen. thallium flux rate (normalised fluorescence) at 10 µM. shares compounds with KCC2 mod. HEK293 parental cells, thallium flux FluoZin2, ouabain; baseline-ratio fluorescence slope, 10–20 s after thallium. hit rate 46% among 3,700. AID 1716;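 active = thallium flux rate significantly above the same plate's solvent-only control wells, beyond their mean plus 3 SD; inconclusive = the two replicate wells gave conflicting results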
KCC2 retest ouab: confirmation of human KCC2 modulators with ouabain. raw Tl+ flux slope (below DMSO = inhibition, above = activation) at 10 µM. shares compounds with KCC2 mod. HEK293-KCC2, thallium flux FluoZin2 fluorescence; bidirectional: low = inhibitor, high = activator. hit rate 48% among 3,700;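 active = thallium flux slope beyond 3 SD from same-plate DMSO control mean in most replicates, usually higher, sometimes lower; inconclusive = repeat tests gave conflicting results; inactive = no significant difference from controls in most replicates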;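 also: slope of initial-normalized fluorescence between seconds 10 and 20 after thallium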
HEK293 Tl flux2: acts in parental HEK cells, second KCC2 counter-screen. shares compounds with KCC2 mod. hit rate 33% among 3,700. HEK293 parental, thallium flux FluoZin-2 fluorescence slope. AID 1718. thallium flux slope at 10 µM;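 active = thallium flux slope above the same plate's solvent-control mean plus 3 SD in both duplicate wells; inconclusive = duplicate wells that disagreed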;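 also: run without ouabain in cells lacking the KCC2 cotransporter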
A number is an active result; . = inactive; ? = inconclusive; / = no result given.

SMILES	ROMK mod	PMI act hi M6P	ABCG2 block	ABCB1 block	PMI act	KCC2 mod	KCC2 secondary	KCC2 bumet counter	KCC2 secondary2	HEK293 Tl flux	KCC2 retest ouab	HEK293 Tl flux2
Cc1ccccc1Cn1cc(NC(=O)CCCn2nc([N+](=O)[O-])cc2C)cn1	/	.	.	.	.	.	/	/	/	/	/	/
CSCCCNC(=S)N(C)CC(=O)Nc1ccc(C)cc1	.	.	.	.	.	.	/	/	/	/	/	/
O=C1c2oc3ccccc3c(=O)c2C(c2cccc(F)c2)N1CCCO (centres undefined)	.	.	.	.	.	6.71	.	?	.	?	.	.
Cc1sc2ncnc(SCC(=O)NCC(C)C)c2c1C	.	.	.	.	.	.	/	/	/	/	/	/
O=C(CSc1nccc2ccccc12)N1CCN(c2ccccn2)CC1	/	.	.	.	.	-3.3	.	.	.	.	0.015	.
CC1C/C(=N\NC(=O)c2ccc([N+](=O)[O-])cc2)CC(C)(C)C1 (centres undefined)	/	/	/	/	/	5.4	.	0.016	.	0.009	0.027	?
CC1Cc2ccccc2N1C(=O)CSc1nnc2n1C(C)(C)Cc1ccccc1-2 (centres undefined)	/	.	.	.	.	-5.57	.	?	0.0237	.	?	.
Fc1ccc(C(c2nnnn2CCc2ccccc2)N2CCCc3ccccc32)cc1 (centres undefined)	.	.	.	.	.	.	/	/	/	/	/	/
Cc1[nH]n(-c2ccccc2)c(=O)c1C(=O)c1ccccc1	.	/	/	/	/	4.4	.	0.00849	.	0.0115	.	0.0143
COc1ccc2ccccc2c1C(=O)/C=C\c1ccoc1	.	.	.	.	.	.	/	/	/	/	/	/
CC1CCC(C(=O)NNC(=O)c2cc(-c3ccco3)[nH]n2)CC1 (centres undefined)	.	.	.	.	.	-2.9	.	.	.	?	?	.
O=C(NCc1ccccc1)C1(c2cccc(F)c2)CCCC1	.	.	.	.	.	.	/	/	/	/	/	/
COc1cc(C(=O)NNC(=S)NC(=O)c2ccc(F)cc2)cc(OC)c1OC	.	/	/	/	/	6.54	.	0.015	.	0.0137	?	.
Cn1c(CSCc2ccccc2)nnc1SCC(=O)Nc1nccs1	.	.	.	.	.	6.2	.	.	.	.	.	.
Cc1ccc(-n2c(=S)[nH]c3c(oc4ccccc43)c2=O)cc1C	/	.	.	.	.	5.7	0.017	0.04	.	0.018	0.029	0.012
CC(C)(C)N(NC(=O)Nc1ccc(F)cc1)C(=O)c1ccccc1	/	.	.	.	.	.	/	/	/	/	/	/
CCCCCC(=O)NNC(=S)NC(=O)c1ccc([N+](=O)[O-])cc1	.	.	.	.	.	13	.	0.027	.	0.02	0.033	0.02
O=[N+]([O-])c1ccc(NC(=S)NCCc2ccc(F)cc2)cc1	/	.	.	.	.	-6.09	.	.	0.0215	0.00522	0.0102	0.008
C=CCNC(=S)N1CCN(c2ncc(C(F)(F)F)cc2Cl)CC1	/	/	/	/	/	.	/	/	/	/	/	/
COc1cccc(/C=C2/NC(=O)NC2=O)c1OCC(=O)Nc1ccccc1	.	.	.	.	.	.	/	/	/	/	/	/
O=S(=O)(c1ccc(-c2ccon2)s1)N1CCOCC1	/	/	/	/	/	.	/	/	/	/	/	/
Cc1cc(C)c2nc(N3CCC(C(=O)N4CCCC4)CC3)sc2c1	.	.	.	.	.	/	?	.	.	.	0.0148	.
